According to ChEMBL document CHEMBL4392827, “Tryptamine derivatives disarm colistin resistance in polymyxin-resistant gram-negative bacteria” (Bioorg Med Chem, 2019):
The source made the active and inactive calls. No cut-off for these calls is given here.

Columns and labels:
Acinetobacter baumannii [1] = test: Potentiation of colistin-induced antimicrobial activity against colistin-resistant Acinetobacter baumannii 4106 assessed as fold reduction in colistin MIC at 60 uM after 18 hrs by broth microdilution assay; assay type: functional
Summary of the method: (§1)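 Checkerboard-style resensitization following adapted CLSI broth microdilution. Bacteria were grown 4–6 h in CAMHB and subcultured to 5×10^5 CFU/mL. Adjuvant was added from DMSO stock and held constant while colistin was serially diluted in the dosed subculture. Plates were incubated stationary at 37°C for 18 h, then MICs were read. Fold reduction was taken relative to the colistin MIC without adjuvant.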

Klebsiella pneumoniae [2] = test: Potentiation of colistin-induced antimicrobial activity against colistin-resistant Klebsiella pneumoniae B9 assessed as fold reduction in colistin MIC at 60 uM after 18 hrs by broth microdilution assay; assay type: functional; summary of the method: as §1
Acinetobacter baumannii [3] = test: Potentiation of colistin-induced antimicrobial activity against colistin-resistant Acinetobacter baumannii isolate 3941 assessed as fold reduction in colistin MIC at 60 uM after 18 hrs by broth microdilution assay; assay type: functional; summary of the method: as §1
Acinetobacter baumannii [4] = test: Potentiation of colistin-induced antimicrobial activity against colistin-resistant Acinetobacter baumannii isolate 3942 assessed as fold reduction in colistin MIC at 60 uM after 18 hrs by broth microdilution assay; assay type: functional; summary of the method: as §1
Acinetobacter baumannii [5] = test: Potentiation of colistin-induced antimicrobial activity against colistin-resistant Acinetobacter baumannii isolate 4112 assessed as fold reduction in colistin MIC at 60 uM after 18 hrs by broth microdilution assay; assay type: functional; summary of the method: as §1
Klebsiella pneumoniae [6] = test: Potentiation of colistin-induced antimicrobial activity against colistin-resistant Klebsiella pneumoniae isolate A5 assessed as fold reduction in colistin MIC at 60 uM after 18 hrs by broth microdilution assay; assay type: functional; summary of the method: as §1
Klebsiella pneumoniae [7] = test: Potentiation of colistin-induced antimicrobial activity against colistin-resistant Klebsiella pneumoniae isolate C3 assessed as fold reduction in colistin MIC at 60 uM after 18 hrs by broth microdilution assay; assay type: functional; summary of the method: as §1
Acinetobacter baumannii [8] = test: Potentiation of colistin-induced antimicrobial activity against colistin-sensitive Acinetobacter baumannii 5075 assessed as fold reduction in colistin MIC at 60 uM after 18 hrs by broth microdilution assay; assay type: functional
Summary of the method: (§2)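 Bacteria grown 4–6 h in cation-adjusted Mueller-Hinton broth and diluted to 5 ×10^5 CFU/mL. Adjuvant from DMSO stock held at fixed 60 μM while colistin is twofold serially diluted in the same adjuvant-dosed broth. Plates sealed and kept stationary at 37°C for 18 h. Colistin MIC read and fold reduction taken relative to colistin alone.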

Acinetobacter baumannii [9] = test: Potentiation of colistin-induced antimicrobial activity against Acinetobacter baumannii ATCC 17978 assessed as fold reduction in colistin MIC at 60 uM after 18 hrs by broth microdilution assay; assay type: functional; summary of the method: as §2
Escherichia coli [10] = test: Potentiation of colistin-induced antimicrobial activity against Escherichia coli ATCC 25922 assessed as fold reduction in colistin MIC at 60 uM after 18 hrs by broth microdilution assay; assay type: functional; summary of the method: as §2
Klebsiella pneumoniae [11] = test: Potentiation of colistin-induced antimicrobial activity against Klebsiella pneumoniae ATCC BAA-2146 expressing NDM1 gene assessed as fold reduction in colistin MIC at 60 uM after 18 hrs by broth microdilution assay; assay type: functional; summary of the method: as §2
Acinetobacter baumannii [12] = test: Potentiation of colistin-induced antimicrobial activity against colistin-resistant Acinetobacter baumannii ATCC 17978 expressing mcr1 gene assessed as fold reduction in colistin MIC at 60 uM after 18 hrs by broth microdilution assay; assay type: functional; summary of the method: as §1
Escherichia coli [13] = test: Potentiation of colistin-induced antimicrobial activity against colistin-resistant Escherichia coli ATCC 25922 expressing mcr1 gene assessed as fold reduction in colistin MIC at 60 uM after 18 hrs by broth microdilution assay; assay type: functional; summary of the method: as §1
Acinetobacter baumannii [14] = test: Toxicity in Acinetobacter baumannii 4106 after 18 hrs by broth microdilution assay; assay type: organism-based; details: in vitro
Summary of the method: (§3)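 Single-agent MIC per CLSI broth microdilution. Cells from a 4–6 h culture in cation-adjusted Mueller-Hinton broth adjusted to 5 ×10^5 CFU/mL. Compound (DMSO stock) added to 200 μM top concentration and twofold serially diluted six times, with an untreated control row. Plates sealed and incubated stationary at 37°C for 18 h before MIC read.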

Klebsiella pneumoniae [15] = test: Toxicity in Klebsiella pneumoniae B9 after 18 hrs by broth microdilution assay; assay type: organism-based; summary of the method: as §3
Acinetobacter baumannii [16] = test: Toxicity in Acinetobacter baumannii ATCC 17978 expressing mcr1 gene after 18 hrs by broth microdilution assay; assay type: organism-based; summary of the method: as §3
Escherichia coli [17] = test: Toxicity in Escherichia coli ATCC 25922 after 18 hrs by broth microdilution assay; assay type: organism-based; details: in vitro; summary of the method: as §3
Acinetobacter baumannii [18] = test: Induction of membrane permeabilization in colistin-resistant Acinetobacter baumannii isolate 3942 at 60 uM measured after 1 hr by SYTO-9/propidium iodide staining based fluorescence assay relative to control; assay type: functional
Summary of the method: (§4)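 Cells were grown overnight in CAMHB at 37°C, diluted 1:10 and grown 4 h more to an OD600 of ~0.3. They were pelleted, washed with sterile water and resuspended at 1/10 volume in water containing compound. After 1 h at 37°C with shaking, cells were washed and stained with SYTO-9/propidium iodide (1:1, 3 μL/mL) for 15 min at RT. Emission was read at 530 and 645 nm (excitation 485 nm), and the green/red ratio was expressed as % of the untreated control.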

Klebsiella pneumoniae [19] = test: Induction of membrane permeabilization in colistin-resistant Klebsiella pneumoniae isolate C3 at 60 uM measured after 1 hr by SYTO-9/propidium iodide staining based fluorescence assay relative to control; assay type: functional; summary of the method: as §4
[20] = Hemolytic activity in sheep erythrocytes assessed as hemolysis at 100 uM incubated for 1 hr under shaking condition by UV-spectrophotometry; assay type: ADME, cell-based, Ovis aries, Erythrocyte; details: read-out: Activity
Summary of the method: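 Washed sheep erythrocytes (defibrinated blood spun, resuspended in PBS three times) diluted 10-fold in PBS containing compound from DMSO stock. DMSO negative control (0% lysis), 1% Triton X100 positive control (100% lysis). 1 h at 37°C with shaking, then spun 10 min at 10,000 rpm and supernatant diluted 1:40 in distilled water.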

SMILES | fold change (FC) (Acinetobacter baumannii [1]) | fold change (FC) (Klebsiella pneumoniae [2]) | fold change (FC) (Acinetobacter baumannii [3]) | fold change (FC) (Acinetobacter baumannii [4]) | fold change (FC) (Acinetobacter baumannii [5]) | fold change (FC) (Klebsiella pneumoniae [6]) | fold change (FC) (Klebsiella pneumoniae [7]) | fold change (FC) (Acinetobacter baumannii [8]) | fold change (FC) (Acinetobacter baumannii [9]) | fold change (FC) (Escherichia coli [10]) | fold change (FC) (Klebsiella pneumoniae [11]) | fold change (FC) (Acinetobacter baumannii [12]) | fold change (FC) (Escherichia coli [13]) | MIC (Acinetobacter baumannii [14]) [µM] | MIC (Klebsiella pneumoniae [15]) [µM] | MIC (Acinetobacter baumannii [16]) [µM] | MIC (Escherichia coli [17]) [µM] | Activity (Acinetobacter baumannii [18]) | Activity (Klebsiella pneumoniae [19]) | hemolysis at 1 h, 100 µM [20] [%]
O=C(NCCc1c[nH]c2ccccc12)c1cccc(Br)n1 | 16 | 1024 | 8 | 8 | 8 | 0 | 512 | 0 | 2 | 2 | 2 |  |  |  |  |  |  |  |  | 
O=C(NCCc1c[nH]c2ccccc12)c1cc(I)c(I)[nH]1 | 128 | 2048 | 128 | 128 | 128 | 256 | 512 | 2 | 2 | 2 | 2 | 16 | 4 |  |  |  |  |  |  | 
Cc1cccc2c(CCNC(=O)c3cc(Br)c(Br)[nH]3)c[nH]c12 | 256 | 512 | 256 | 256 | 256 | 256 | 512 | 2 | 2 | 2 | 2 | 32 | 8 | > 200 | > 200 | > 200 | > 200 |  |  | 
CCCCn1cc(CCNC(=O)c2cc(Br)c(Br)[nH]2)c2ccccc21 | 0 | 0 |  |  |  |  |  |  |  |  |  | 0 | 0 | > 200 | > 200 | > 200 | > 200 | inactive | inactive | < 1
O=C(NCCc1c[nH]c2ccccc12)c1cc(I)c[nH]1 | 64 | 2048 | 64 | 32 | 32 | 32 | 128 | 0 | 2 | 2 | 2 | 16 |  |  |  |  |  |  |  | 
